For assay [1], the system named is MGC-803. Briefly: Cytotoxicity against human MGC803 cells assessed as reduction in cell viability measured after 72 hrs by CCK8 assay. Particulars: MGC-803, 72 h. The assay is classed as functional, cell-based. In outline: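 MGC803 or AGS cells (RPMI 1640, 10% FBS, 5% CO₂, 37 °C) plated at 3 × 10³ per well overnight, then exposed to 0.1–10 μM for 72 h. Viability was read by CCK8 absorbance at 450 nm, and IC₅₀ was calculated from the concentration series.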

Assay [2] relates to AGS. The experiment in a line: Induction of apoptosis in human AGS cells assessed as viable cells at 1 uM measured after 48 hrs FITC-A/PE-A staining based flow cytometry (reference value: 92.05 to 93.85%). As to conditions: read-out: Activity. The assay is classed as functional. Background: In flow cytometry, cells or beads pass a laser one at a time.
Assay [3] relates to MGC-803. Briefly: Induction of apoptosis in human MGC803 cells measured after 48 hrs FITC-A/PE-A staining based flow cytometry. In kind it is functional, cell-based.
Assay [4] relates to MGC-803. The experiment in a line: Cell cycle arrest in human MGC803 cells assessed as accumulation at G1-phase at 1 uM measured after 24 hrs by propidium iodide staining based flow cytometry (reference value: 45%). In kind it is functional.
For assay [5], the system named is AGS. The experiment in a line: Induction of apoptosis in human AGS cells assessed as viable cells at 0.5 uM measured after 48 hrs FITC-A/PE-A staining based flow cytometry (reference value: 92.05 to 93.85%). The assay is classed as functional. As to conditions: read-out: Activity.
The test system of assay [6] is AGS. The experiment in a line: Induction of apoptosis in human AGS cells assessed as necrotic cells at 5 uM measured after 48 hrs FITC-A/PE-A staining based flow cytometry (reference value: 1.35 to 2.69%). The assay is classed as functional.
For assay [7], the system named is AGS. Briefly: Induction of apoptosis in human AGS cells assessed as late apoptotic cells at 5 uM measured after 48 hrs FITC-A/PE-A staining based flow cytometry (reference value: 1.89 to 3.49%). The assay is classed as functional.
The subject of assay [8] is AGS. The experiment in a line: Induction of apoptosis in human AGS cells assessed as early apoptotic cells at 0.5 uM measured after 48 hrs FITC-A/PE-A staining based flow cytometry (reference value: 1.77 to 2.91%). The assay is classed as functional.
For assay [9], the system named is MGC-803. Briefly: Induction of apoptosis in human MGC803 cells assessed as early apoptotic cells at 0.5 uM measured after 48 hrs FITC-A/PE-A staining based flow cytometry (reference value: 0.59 to 3.54%). In kind it is functional.
The subject of assay [10] is MGC-803. Briefly: Induction of apoptosis in human MGC803 cells assessed as necrotic cells at 0.5 uM measured after 48 hrs FITC-A/PE-A staining based flow cytometry (reference value: 0.9 to 2.18%). In kind it is functional.
In assay [11] the test system is MGC-803. Briefly: Induction of apoptosis in human MGC803 cells assessed as early apoptotic cells at 5 uM measured after 48 hrs FITC-A/PE-A staining based flow cytometry (reference value: 0.59 to 3.54%). In kind it is functional.
The subject of assay [12] is MGC-803. Briefly: Induction of apoptosis in human MGC803 cells assessed as late apoptotic cells at 5 uM measured after 48 hrs FITC-A/PE-A staining based flow cytometry (reference value: 0.67 to 0.82%). In kind it is functional.
The subject of assay [13] is MGC-803. Briefly: Induction of apoptosis in human MGC803 cells assessed as late apoptotic cells at 0.2 uM measured after 48 hrs FITC-A/PE-A staining based flow cytometry (reference value: 0.9 to 2.18%). The assay is classed as functional.
In assay [14] the test system is MGC-803. Briefly: Cell cycle arrest in human MGC803 cells assessed as accumulation at G1-phase at 0.5 uM measured after 24 hrs by propidium iodide staining based flow cytometry (reference value: 45%). In kind it is functional.

For the compound `CC[C@H](C)/C=C/C1=CC2=C(Cl)C(=O)[C@@]3(C)OC(=O)C(C(=O)[C@@H](C)[C@@H](C)O)=C3C2=CN1C/C=C(\C)CCC=C(C)C`, the IC50 in the assay on MGC-803 [1] is 460 nM. For the same compound, in the assay on AGS [2], the viability at 1 µM was found to be 45%. Further, the Activity result with MGC-803 [3] was “Dose-dependent effect”; in the assay on MGC-803 [4], 58%; in the assay with AGS [6], 2.44%; with AGS [7], 86.77%; in the assay on AGS [8] it was 5.89%; in the assay with MGC-803 [9] it was 2.65%. Moreover, the Activity was determined as 3.23% with MGC-803 [10]; 6.2% in the assay on MGC-803 [11]; 68.63% in the assay on MGC-803 [12]; 2.23% with MGC-803 [13]; 48% with MGC-803 [14]. Also, the viability at 0.5 µM in the assay with AGS [5] is 88.2%.

The term IC50 denotes the concentration that gives 50% inhibition.

Source of the values: ChEMBL document CHEMBL4610092, “Cytotoxic Nitrogenated Azaphilones from the Deep-Sea-Derived Fungus Chaetomium globosum MP4-S01-7” (J Nat Prod, 2020).
